# M1 ag: activates the M1 muscarinic receptor; CHO-M1 cells, Fluo-4 calcium fluorescence, agonist mode; stronger effect = higher value; B-score at 10 µM; 64,000 compounds, 3% hits;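 active = fluorescence rise, raw or as B-score row- and column-corrected plate score, outside the 99.7% band of its plate's samples, either direction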
# D1 mod: D1 dopamine receptor (human) allosteric modulation; P21728; HEK293 D1, CRE-luciferase, dopamine EC30 potentiation; actives deviate in either direction; B-score at 10 µM; 58,000 compounds, 5.9% hits; AID 641;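 active = luminescence count or its row- and column-corrected plate score outside the 99.7% band of the plate's sample wells, on either side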
# M1 antagonist: antagonists of rat M1 muscarinic receptor. P08482. CHO-M1 cells, Fluo-4 calcium, ACh EC80 antagonist mode; stronger effect = lower value. B-score at 10 µM. 64,000 compounds, 3.4% hits;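 active = calcium fluorescence response, raw or row-and-column corrected B-score, differing from the plate sample mean either way at a set confidence level, mostly lower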
# Target sequence (P08482 whole entry, looked up): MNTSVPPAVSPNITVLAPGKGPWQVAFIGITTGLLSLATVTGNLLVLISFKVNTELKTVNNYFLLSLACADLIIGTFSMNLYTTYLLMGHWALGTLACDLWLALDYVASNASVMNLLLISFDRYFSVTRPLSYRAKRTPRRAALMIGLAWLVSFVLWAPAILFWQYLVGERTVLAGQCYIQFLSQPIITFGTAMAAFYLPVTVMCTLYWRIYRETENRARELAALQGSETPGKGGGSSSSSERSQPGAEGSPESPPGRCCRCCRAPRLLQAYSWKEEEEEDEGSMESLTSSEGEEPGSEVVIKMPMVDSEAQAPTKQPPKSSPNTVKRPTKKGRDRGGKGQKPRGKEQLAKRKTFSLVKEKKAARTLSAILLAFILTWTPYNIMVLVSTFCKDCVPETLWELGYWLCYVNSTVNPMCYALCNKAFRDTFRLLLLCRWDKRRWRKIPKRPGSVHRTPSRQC
# BAP1 inh: inhibitors of human BAP1 deubiquitinase; recombinant BAP1, Ub-AMC hydrolysis fluorescence kinetic; stronger effect = lower value; 72,000 compounds, 0.48% hits; AID 436; Q92560; calls only at 20 µM;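 active = activity remaining at or below 50% of control, provided the compound also passes the data quality filters; inactive = the rest, including low values that fail the filters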;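 note: 100% = DMSO wells rate and 0% = substrate alone blank rate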
# hDAT+cocaine: human DAT dopamine uptake with cocaine, either direction; LLC-PK1 hDAT cells, [14C]-dopamine uptake with cocaine IC80; actives deviate in either direction; B-score at 10 µM; 110,000 compounds, 1.3% hits;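 active = Z score or B-score, a plate-position-corrected score, falls beyond the plate's 99.7% confidence bounds, in either direction; inactive = both scores lie inside the 99.7% bounds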;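 note: scored against the spread of the other compound wells on the same plate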
# HEK293 NFkB inh: inhibitors of the PMA/ionomycin-induced NF-kB reporter in HEK293 cells. inhibition, % at 3 µM. 62,000 compounds, 0.21% hits. HEK-293 NF-kB luciferase reporter, luminescence;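 active = inhibition above the mean of all tested compounds plus 3 SD, cut at about 40% in these data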;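 note: 0% = stimulated DMSO wells and 100% = 10 µM reference inhibitor 5653914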
#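 System – HEK-293 cells with stable firefly luciferase reporter driven by four HIV NF-kB elements · Doses – one dose, 3 µM · Schedule – 1 h compound pre-incubation, 16 h PMA/ionomycin at 37 °C · Technique – luminescence from luciferase substrate reagent · Measure – percent inhibition normalized per plate to DMSO and reference-inhibitor controls · Replicates – tested once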
# * = called active by the depositor; i = inactive; x = no result given; + = active, no number. Rows were chosen to be rich in hits. Some 7.2% of all compounds tested hit in one or more screens of this group.
SMILES,M1 ag,D1 mod,M1 antagonist,BAP1 inh,hDAT+cocaine,HEK293 NFkB inh
CC(C)Cc1cc(C(=O)Nc2ccc(F)cc2F)no1,0.694,-1.55,1.31,i,0.073,3.4
CCOc1ccc(C2=Nn3c(nnc3-c3cccnc3)SC2)cc1,0.522,x,0.0242,i,-0.0979,x
Cc1ccc2nsnc2c1S(=O)(=O)NCc1cccnc1,x,-0.424,x,i,-0.856,8.8
Cc1ccccc1NC(=O)N1CCCC(c2nc(-c3ccc(C(C)C)cc3)no2)C1 (stereo not given),0.0257,1.08,0.00216,i,-1.73,34.5
COc1ccc(O)c(C(=O)c2cc(C#N)c(=O)n(-c3c(C)n(C)n(-c4ccccc4)c3=O)c2)c1,5.84*,0.00917,-0.736,i,-0.899,15.8
CCN(CC)c1ccc(NC(=O)CN2CCN(CC(=O)Nc3ccccc3F)CC2)cc1,-0.674,0.723,-0.197,i,2.46*,-4.3
Cc1ccc(N)cc1CN1CCCC1=O,0.173,-0.0923,0.312,i,-1.94*,11.4
NS(=O)(=O)c1ccc2c(c1)C1C=CCC1C(C1CC=CCC1)N2 (stereo not given),x,x,x,x,2.08,x
COC(=O)c1cc2nc(-c3ccc(OC)cc3)cc(C(F)(F)F)n2n1,-1.41,1.55,0.907,i,-2.17*,15.3
COc1ccc(C(=O)COC(=O)CCN2C(=O)C3C4CC(C(Br)C4Br)C3C2=O)cc1 (stereo not given),x,x,x,x,-2.26*,x
O=C(CN1C(=O)c2ccccc2C1=O)NCC1COc2ccccc2O1 (stereo not given),0.529,0.691,1.21*,i,-0.952,9.1
CCOC(=O)c1ccc2nc(NC(=O)c3ccco3)sc2c1,-0.892,-4.84*,-1.22,i,0.724,-58.1
Cc1cccc(C)c1NC(=O)CSc1nnc(-c2ccoc2C)n1CCc1ccccc1,0.471,-0.15,1.05,i,1.43,9.2
COc1ccc(NC(=O)C(C)NS(=O)(=O)c2ccc(NC(C)=O)cc2)cc1Cl (stereo not given),1.03,-0.471,-0.0216,i,-0.0745,13.5
c1ccc2c(c1)ncn2-c1ncnc2sc3c(c12)CCCC3,x,x,x,x,0.286,x
Cn1c(CN2CCCCC2)c(C#N)c2ccccc21,0.988,-2.19*,0.0122,i,0.925,5.0
COc1cccc(C(=O)CN2C(=O)C(C)(C)Oc3ccc(C(=O)N4CCCCCC4)cc32)c1,0.0383,-0.356,-0.652,i,0.508,6.7
N#Cc1c2c(c(=S)n(-c3ccccc3)c1N)CCCC2,5.53,0.867,-0.44,i,0.522,6.9
COCCn1c(NCc2ccc(C)cc2)nc2c1c(=O)[nH]c(=O)n2C,0.319,-3.34*,0.0516,i,-0.457,12.5
Cc1cccc(NC(=O)Nc2ccc(C#N)cc2)n1,0.52,-5.19*,-0.096,i,-0.241,33.0
COc1ccc(C2CC(C(F)(F)F)n3nc(C(=O)NCc4c(C)nn(C)c4C)c(Cl)c3N2)cc1 (stereo not given),0.027,-3.07*,0.7,i,0.321,25.7
COC(=O)c1ccc(C2CC(=O)NC3=C2C(=O)CCC3)cc1 (stereo not given),-0.135,-0.139,0.136,i,-0.317,0.2
Cc1ccc(C(=O)Nc2ccc(S(=O)(=O)O)c3cc(S(=O)(=O)O)cc(S(=O)(=O)O)c23)cc1NC(=O)c1cccc(NC(=O)Nc2cccc(C(=O)Nc3cc(C(=O)Nc4ccc(S(=O)(=O)O)c5cc(S(=O)(=O)O)cc(S(=O)(=O)O)c45)ccc3C)c2)c1,x,x,x,+,x,x
O=C(CN1CCN(C(c2ccccc2)c2ccccc2)CC1)NC(=O)NCc1ccco1,-3.17*,0.334,-0.507,i,0.0958,15.9
Brc1cnn(-c2nc(N3CCOCC3)nc(N3CCOCC3)n2)c1,0.884,3.56*,-0.376,i,x,1.9
SMILES,M1 ag,D1 mod,M1 antagonist,BAP1 inh,hDAT+cocaine,HEK293 NFkB inh
COc1ccc(CCNC(=O)C2CC(=O)N(C3CCCCCCC3)C2)cc1OC (stereo not given),x,x,x,x,0.291,x
CCCCn1c(SC(C)C(N)=O)nc2cc(C(=O)OC)ccc2c1=O (stereo not given),x,x,x,x,1.04,x
O=C(C1CCN(S(=O)(=O)N2CCC3(CC2)OCCO3)CC1)N1CCN(Cc2ccccc2)CC1,0.187,1.14,-0.232,i,-0.33,19.3
CC(C)Nc1ncnc2c1cnn2-c1ccc(Cl)cc1,0.801,-6.07*,-2.85,i,0.38,-72.3
Cc1cccc(-n2c(SCC(=O)Nc3ccc4c(c3)OCO4)nnc2-c2ccoc2C)c1,-0.33,-3.36*,-0.22,i,0.954,10.1
CCOc1cc(NC2CS(=O)(=O)CC2O)c(OCC)cc1NC(=O)c1ccccc1 (stereo not given),-0.403,-0.242,2.62*,i,1,13.3
O=C(c1cc(-c2ccc3c(c2)OCO3)on1)N1CCOCC1,-0.118,-4.47*,0.231,i,-0.774,-31.0
O=C1c2ccc([N+](=O)[O-])cc2C(=O)N1CC1CCCO1 (stereo not given),x,x,x,i,x,x
Cc1sc2nc(SCC(=O)NCc3ccco3)n(CCc3ccccc3)c(=O)c2c1C,0.955,0.273,0.0938,i,1.2,10.9
CCOC(=O)CCN(Cc1sccc1C)S(=O)(=O)c1ccc(F)cc1,x,x,x,x,3.79*,x
O=C(CSc1nnc2sc3ccccc3n12)Nc1ccccc1Cl,x,x,x,i,x,x
CCOC(=O)c1cc(CC)sc1NC(=O)Cc1ccccc1,x,x,x,x,-0.248,x
Clc1ccc(-c2nc(-c3ccccn3)no2)cc1Cl,-1.07,-5.55*,-0.161,i,-0.743,-21.4
Cn1c(N)c(C#N)c2c(c1=S)CSC(C)(C)C2,1.73,x,-0.561,i,-7.82*,x
CN1C(=O)C2(OCC(COc3ccc(Cl)cc3)O2)c2ccccc21 (stereo not given),-1.4,0.0143,-0.235,i,-1.19,17.7
O=C1c2ccccc2-c2ncnc3cccc1c23,0.318,12.7*,-0.187,i,x,-2.0
Cc1nn(-c2ccc(F)cc2F)c2c1-c1nc(N3CCCC3)ncc1CC2,0.709,-5.94*,-0.22,x,-1.74,13.5
COc1ccc(C(=O)Nc2nc3cc(OC)c(OC)cc3c(=O)[nH]2)cc1,-0.13,-0.498,10.3*,i,-0.953,19.2
C=CCN=C1SC(CC)C(=O)N1S(=O)(=O)c1ccc(C)cc1 (stereo not given),x,x,x,x,0.816,x
Cc1cccc(C)c1NC(=O)c1ccccc1NC(=O)c1ccccc1,x,x,x,i,x,x
COc1ccccc1C(=O)Oc1cccc(N2C(=O)C3CCCCC3C2=O)c1 (stereo not given),x,x,x,i,x,x
Cc1ccc(C)c(C(=O)CSc2n[nH]c(C(C)C)n2)c1,-0.511,-5.99*,0.467,i,1.01,12.3
Cc1ccc(-c2nnc(Nc3ccccc3)o2)cc1,-0.212,-4.19*,0.064,i,-2.22,1.5
Cc1ccc(-c2[nH]nc3c2C(c2cccnc2)C(C#N)=C(N)O3)cc1 (stereo not given),-0.237,13.6*,0.0973,i,0.00958,17.2
Clc1ccc(OCc2nc(-c3ccccn3)no2)c(Br)c1,-0.00687,-6.91*,-0.00402,i,0.445,-71.6
COc1ccc(-c2cc3nc4n(c(=O)c3s2)CCC4)cc1,-1.22,-5.88*,0.632,i,0.561,24.4
CCOC(=O)C1=C(O)/C(=C/c2cn(CC(=O)N3CCCC3)c3ccccc23)SC1=Nc1ccccc1,x,x,x,x,-8.27*,x
COc1ccccc1NC(=O)CSc1nnc(C)n1CCc1ccccc1,-0.831,-0.557,-0.0291,i,-7.59*,9.5
Cc1nn2c(-c3ccccc3)nnc2c2ccccc12,0.343,1.1,2.05*,i,0.13,5.7
CCN(CCCn1c(SCC#N)nc2ccccc2c1=O)c1ccccc1,1.71,x,-0.00438,x,0.505,8.2

# Compound activity: PubChem BioAssay, several laboratories
